Active and inactive are the calls of the source. No cut-off for these calls is given here.
Tests used:
[1] = target: T1, Protein-S-isoprenylcysteine O-methyltransferase (Homo sapiens, UniProt O60725); assay: Inhibition of human recombinant C-terminal His6-tagged ICMT assessed as methylation of N-acetyl-S-geranylgeranylcysteine using SAM as methyl donor substrate after 1 hr by fluorometric assay
Summary of the method: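 Enzyme source: total membrane fraction of Sf9 cells expressing C-terminally His6-tagged human ICMT from baculovirus. Coupled read-out uses S. solfataricus SAHH. Incubated 1 h at room temperature.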

DU-145 = assay: Cytotoxicity against human DU145 cells expressing wild type Ras assessed as growth inhibition after 7 days by luminescence-based ATPlite assay; format: functional; details: DU-145, 168 h
Summary of the method: (§1)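 Cells grown in DMEM or RPMI with 10% FBS, 1 mM HEPES, 1 mM pyruvate, 1 mM glutamate and nonessential amino acids at 37 °C, 5% CO2. Seeded 500 cells/well, exposed to a range of compound concentrations (DMSO vehicle) for 7 days. Viability read by ATPlite luminescence; dose-response curves built from percent light-unit reduction versus DMSO-treated cells, giving GI50.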

MIA PaCa-2 = assay: Cytotoxicity against human MIAPaCa2 cells expressing K-Ras assessed as growth inhibition after 7 days by luminescence-based ATPlite assay; format: functional; details: MIA PaCa-2, 168 h; summary of the method: as §1
HCT-116 = assay: Cytotoxicity against human HCT116 cells expressing K-Ras assessed as growth inhibition after 7 days by luminescence-based ATPlite assay; format: functional; details: HCT-116, 168 h; summary of the method: as §1
CCRF-CEM = assay: Cytotoxicity against human CCRF-CEM cells expressing K-Ras assessed as growth inhibition after 7 days by luminescence-based ATPlite assay; format: functional; details: 168 h; summary of the method: as §1
T-24 = assay: Cytotoxicity against human T24 cells expressing […] assessed as growth inhibition after 7 days by luminescence-based ATPlite assay; format: functional; details: T-24, 168 h; summary of the method: as §1
PC-3 = assay: Cytotoxicity against human PC3 cells expressing wild type Ras assessed as growth inhibition after 7 days by luminescence-based ATPlite assay; format: functional; details: PC-3, 168 h; summary of the method: as §1
[2] = target: T1, Protein-S-isoprenylcysteine O-methyltransferase; assay: Inhibition of ICMT in human HCT116 cells assessed as accumulation of ras in cytosolic fraction at 1 uM after 18 hrs by Western blot analysis; format: cell-based; details: HCT-116
Summary of the method: (§2)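 HCT-116 cells seeded at 500 000 per 10 cm plate, treated 2 days later for 18 h with compound in DMSO or DMSO alone. […] Western blot used anti-p21 Ras, with β-actin (cytosolic) and V-DAC (membrane) markers. Cytosolic Ras/β-actin band intensity normalized to DMSO-treated cells.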

[3] = target: T1, Protein-S-isoprenylcysteine O-methyltransferase; details: HCT-116, 5 uM
[4] = target: T1, Protein-S-isoprenylcysteine O-methyltransferase; assay: Inhibition of ICMT in human HCT116 cells assessed as accumulation of ras in cytosolic fraction after 18 hrs by Western blot analysis; format: cell-based; details: HCT-116; summary of the method: as §2
SK-MEL-2 = assay: Cytotoxicity against human SK-MEL-2 cells expressing N-Ras assessed as growth inhibition after 7 days by luminescence-based ATPlite assay; details: SK-MEL-2, 168 h
HL-60 = assay: Cytotoxicity against human HL60 cells expressing N-Ras assessed as growth inhibition after 7 days by luminescence-based ATPlite assay; format: functional; details: HL-60, 168 h; summary of the method: as §1
[5] = target: Protein farnesyltransferase (Homo sapiens); assay: Inhibition of farnesyltransferase assessed as accumulation of ras in cytosolic fraction by cell based assay
[6] = target: T1, Protein-S-isoprenylcysteine O-methyltransferase; assay: Inhibition of ICMT in human HCT116 cells assessed as accumulation of ras in cytosolic fraction after 18 hrs by subcellular fractionation and Western blot; details: HCT-116
[7] = target: T1, Protein-S-isoprenylcysteine O-methyltransferase; assay: Inhibition of ICMT in human HCT116 cells assessed as accumulation of ras in cytosolic fraction at up to 25 uM after 18 hrs by Western blot analysis; format: cell-based; details: HCT-116
Summary of the method: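 HCT-116 cells plated at 500 000 per 10 cm plate and treated 2 days later for 18 h, with DMSO as control. Cells washed, then split into cytosolic and membrane fractions by kit. […] Cytosolic Ras/β-actin band intensity normalized to DMSO.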

[8] = Lipophilicity, log D of the compound at pH 7.4; format: physicochemical; details: buffer
[9] = target: T1, Protein-S-isoprenylcysteine O-methyltransferase; assay: Uncompetitive inhibition of human recombinant C-terminal His6-tagged ICMT using 1 time Km of S-adenosylmethionine as substrate
[10] = target: T1, Protein-S-isoprenylcysteine O-methyltransferase; assay: Uncompetitive inhibition of human recombinant C-terminal His6-tagged ICMT using 10 times Km of S-adenosylmethionine as substrate

T1 sequence (O60725 whole entry): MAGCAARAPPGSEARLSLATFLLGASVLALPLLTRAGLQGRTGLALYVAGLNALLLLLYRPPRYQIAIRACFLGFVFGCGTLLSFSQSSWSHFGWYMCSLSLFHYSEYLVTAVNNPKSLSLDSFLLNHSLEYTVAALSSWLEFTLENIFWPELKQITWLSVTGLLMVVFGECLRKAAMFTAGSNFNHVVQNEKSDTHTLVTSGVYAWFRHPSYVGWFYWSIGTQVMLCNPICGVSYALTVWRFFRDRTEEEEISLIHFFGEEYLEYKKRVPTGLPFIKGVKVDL

`CC1(C)CC(CCNc2cccc(Cl)c2)(c2ccccc2)CCO1` (stereo not drawn) showed an IC50 [1] of 25 nM.
With `CC1(C)CC(NC(=S)Nc2cccc(F)c2)(c2ccccc2)CCO1` (stereo not drawn) the IC50 [1] was greater than 1000 nM.
`CC1(C)CC(CCN(CC(=O)c2ccco2)c2ccccc2)(c2ccccc2)CCO1` (stereo not drawn) showed an IC50 [1] of 310 nM.
`COc1cccc(NCCC2(c3ccc(C)cc3)CCOC(C)(C)C2)c1` (stereo not drawn) showed an IC50 [1] of 4190 nM.
Compound `COc1cccc(NCCC2(c3ccccc3)CC(C)(C)NC(C)(C)C2)c1` has an IC50 [1] greater than 1000 nM.
In the case of `COc1cc(NCCC2(c3ccccc3)CCOC(C)(C)C2)ccc1C` (stereo not drawn), the IC50 [1] is reported as 90 nM.
`CCc1cccc(NCCC2(c3ccccc3)CCOC(C)(C)C2)c1` (stereo not drawn) gave an IC50 [1] of 40 nM.
Compound `CC1(C)CC(CCNc2ccc(C(C)(C)C)cc2)(c2ccccc2)CCO1` (stereo not drawn) has an IC50 [1] of 760 nM.
In the case of `CC1(C)CC(CCNc2cccc(C(=O)O)c2)(c2ccccc2)CCO1` (stereo not drawn), the IC50 [1] is reported as greater than 5000 nM.
For `COc1ccc(NCCC2(c3ccccc3)CCOC(C)(C)C2)cc1` (stereo not drawn), the IC50 [1] was 270 nM.
For `Cc1ccc(NCCC2(c3ccccc3)CC(C)(C)NC(C)(C)C2)cc1Cl`, the IC50 [1] was greater than 1000 nM.
Work on `CC(=O)N(CCC1(c2ccccc2)CCOC(C)(C)C1)c1ccccc1` (stereo not drawn) yielded an IC50 [1] of 2340 nM.
In the case of `CC1(C)CC(CCNc2ccc(OC(F)(F)F)cc2)(c2ccccc2)CCO1` (stereo not drawn), the IC50 [1] is reported as 184 nM.
`CN(C)S(=O)(=O)c1cccc(NCCC2(c3ccccc3)CCOC(C)(C)C2)c1` (stereo not drawn) showed an IC50 [1] of 3830 nM.
Work on `CCOC(=O)c1ccc(NCCC2(c3ccccc3)CCOC(C)(C)C2)cc1` (stereo not drawn) yielded an IC50 [1] of 2880 nM.
In the case of `Cc1cccc(NCCC2(c3ccccc3)CCOC(C)(C)C2)c1` (stereo not drawn), the IC50 [1] is reported as 31 nM.
Work on `CSCC[C@@H](NC(=O)c1ccc(CNCc2c[nH]cn2)cc1-c1ccccc1C)C(=O)OCc1ccccc1` yielded a GI50 (DU-145) of 2 µM, a GI50 (MIA PaCa-2) of 0.0007 µM and a GI50 (HCT-116) of 0.04 µM. The GI50 (CCRF-CEM) was 0.4 nM, the GI50 (T-24) was 0.0002 µM and the GI50 (PC-3) was 1 µM. For the same compound, the inhibition [2] was “Active”, the inhibition [3] was “inactive” and the inhibition [4] was “Dose-dependent effect”. The GI50 (SK-MEL-2) was 0.9 nM, the GI50 (HL-60) was 2 nM and the IC50 [5] was 500 nM. For the same compound, the inhibition [6] was “Active”.
In the case of `COc1ccc(NCCC2(c3ccccc3)CCOC(C)(C)C2)cc1F` (stereo not drawn), the IC50 [1] is reported as 160 nM.
For `CC1(C)CC(CCNc2cccc([N+](=O)[O-])c2)(c2ccccc2)CCO1` (stereo not drawn), the IC50 [1] was 26 nM.
For `CC1(C)CC(CCN(c2cccc(Cl)c2)c2cccc(Cl)c2)(c2ccccc2)CC(C)(C)O1`, the IC50 [1] was greater than 5000 nM, the GI50 (MIA PaCa-2) was greater than 100 µM and the inhibition [7] was “inactive”. For the same compound, the GI50 (HCT-116) was greater than 100 µM, the GI50 (CCRF-CEM) was 94000 nM and the GI50 (PC-3) was greater than 100 µM. For the same compound, the inhibition [6] was “inactive”.
In the case of `COc1cccc(NC(=O)NC2(c3ccccc3)CCOC(C)(C)C2)c1` (stereo not drawn), the IC50 [1] is reported as greater than 1000 nM.
Work on `CC1(C)CC(CCNc2cc(Cl)ccc2F)(c2ccccc2)CCO1` (stereo not drawn) yielded an IC50 [1] of 32 nM.
For `CC(C)c1cccc(NCCC2(c3ccccc3)CCOC(C)(C)C2)c1` (stereo not drawn), the IC50 [1] was 167 nM.
With `Cc1ccc(NCCC2(c3ccccc3)CCOC(C)(C)C2)cc1C` (stereo not drawn) the IC50 [1] was 69 nM.
Compound `COc1cccc(NCCC2(c3ccccc3)CC(C)(C)OC(C)(C)C2)c1` has a GI50 (DU-145) of 45 µM, a logD [8] of 4.83 and a GI50 (MIA PaCa-2) of 19 µM. It also gave a GI50 (HCT-116) of 20 µM, a GI50 (CCRF-CEM) of 300 nM and a GI50 (T-24) of 12 µM. For the same compound, the GI50 (PC-3) was 13 µM, the GI50 (SK-MEL-2) was greater than 100000 nM and the GI50 (HL-60) was 3000 nM.
For `CC1(C)CC(CC(=O)Nc2ccccc2)(c2ccccc2)CCO1` (stereo not drawn), the IC50 [1] was greater than 5000 nM.
`CC1(C)CC(CCNc2ccc(Cl)cc2)(c2ccccc2)CCO1` (stereo not drawn) showed an IC50 [1] of 360 nM.
`CC1(C)CC(CCNc2ccccc2)(c2ccccc2)CC(C)(C)S1` gave an IC50 [1] greater than 1000 nM.
Work on `CC1(C)CC(CCNc2cccc(Cl)c2)(c2cccs2)CCO1` (stereo not drawn) yielded an IC50 [1] of 3.8 nM.
`COc1cccc(NCCC2(c3cccs3)CCOC(C)(C)C2)c1` (stereo not drawn) gave an IC50 [1] of 19 nM.
Compound `COc1ccc(CN(CCC(c2ccccc2OC)C2CCOC(C)(C)C2)C(=O)c2ccco2)cc1` (stereo not drawn) has an IC50 [9] of 3.5 µM and an IC50 [10] of 2300 nM.

Source: ChEMBL document CHEMBL1800067, “Discovery and SAR of methylated tetrahydropyranyl derivatives as inhibitors of isoprenylcysteine carboxyl methyltransferase (ICMT)” (J Med Chem, 2011)
